According to ChEMBL document CHEMBL4680084, “New β-Lactam Derivatives Modulate Cell Adhesion and Signaling Mediated by RGD-Binding and Leukocyte Integrins” (J Med Chem, 2016):
Calls of active or inactive are those of the source. The rule behind the calls is not given here.

What was measured:
Integrin alpha-V/beta-5 [1] = molecular target: T1, Integrin alpha-V/beta-5 (Homo sapiens, UniProt P06756+P18084); test: Agonist activity at alphaVbeta5 in human MCF7 cells assessed as increase in cell adhesion to fibrinogen pre-incubated for 30 mins before fibrinogen and further incubated for 1 hr by nitrophenyl-N-acetyl-beta-D-glucosaminide substrate based chromogenic assay
Method in brief: (§1)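 Compound or methanol vehicle pre-incubated with cells for 30 min at room temperature. Cells then plated on wells coated overnight at 4 °C with fibronectin 10 µg/mL (SK-MEL-24, K562, HT-29) or fibrinogen 10 µg/mL (MCF7, HEL). Seeding was 50,000 cells/well, or 100000 for HEL. Adhesion ran 1 h at room temperature. Wells washed with 1% BSA/PBS. Adherent cells read by hexosaminidase substrate, absorbance 405 nm. Quadruplicate, at least three repeats.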

[2] = molecular target: T2, Integrin alpha-IIb/beta-3 (Homo sapiens, UniProt P05106+P08514); test: Antagonist activity at alpha2bbeta3 in human HEL cells assessed as reduction in cell adhesion to fibrinogen pre-incubated for 30 mins before fibrinogen and further incubated for 1 hr by nitrophenyl-N-acetyl-beta-D-glucosaminide substrate based chromogenic assay
Method in brief: as §1, with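 “BSA/PBS.” for “BSA/PBS. Adherent cells read by hexosaminidase substrate, absorbance 405 nm.”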

Integrin alpha-V/beta-6 [3] = molecular target: T3, Integrin alpha-V/beta-6 (Homo sapiens, UniProt P06756+P18564); test: Agonist activity at alphaVbeta6 in human HT-29 cells assessed as increase in cell adhesion to fibronectin pre-incubated for 30 mins before fibronectin and further incubated for 1 hr by nitrophenyl-N-acetyl-beta-D-glucosaminide substrate based chromogenic assay; method in brief: as §1
HEL = test: Toxicity in human HEL cells assessed as induction of cell necrosis and/or apoptosis incubated for 3 hrs by annexin V-PE and 7-AAD staining based by flow cytometry
Method in brief: (§2)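 After 3 h incubation, cells resuspended in complete medium and stained with annexin V-PE/7-AAD reagent for 20 min at room temperature in the dark. Flow cytometry sorted cells into viable, early apoptotic and late apoptotic/necrotic populations.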

[4] = molecular target: T4, Integrin alpha-L/beta-2 (LFA-1) (Homo sapiens, UniProt P05107+P20701); test: Antagonist activity at alphaLbeta2 in human Jurkat E6.1 cells assessed as reduction in cell adhesion to ICAM1 pre-incubated for 30 mins before ICAM1 and further incubated for 30 mins by […]; type: cell-based
Method in brief: (§3)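 Jurkat E6.1 cells labelled with CellTracker green CMFDA (12.5 µM, 30 min, 37 °C), washed, then pre-incubated 30 min at 37 °C with compound or methanol. Plated at 500,000/well on VCAM-1 (α4β1) or ICAM-1 (αLβ2) coated wells (5 µg/mL) for 30 min at 37 °C. Cells lysed in 0.5% Triton X-100; fluorescence read Ex485/Em535. Quadruplicate, at least three repeats.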

Integrin alpha-V/beta-6 [5] = molecular target: T3, Integrin alpha-V/beta-6; test: Antagonist activity at alphaVbeta6 in human HT-29 cells assessed as reduction in cell adhesion to fibronectin pre-incubated for 30 mins before fibronectin and further incubated for 1 hr by nitrophenyl-N-acetyl-beta-D-glucosaminide substrate based chromogenic assay
Method in brief: as §1, with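 “BSA/PBS.” for “BSA/PBS. Adherent cells read by hexosaminidase substrate, absorbance 405 nm.”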

Integrin alpha-5/beta-1 [6] = molecular target: T5, Integrin alpha-5/beta-1 (Homo sapiens, UniProt P05556+P08648); test: Antagonist activity at alpha5beta1 in human K562 cells assessed as reduction in cell adhesion to fibronectin pre-incubated for 30 mins before fibronectin and further incubated for 1 hr by nitrophenyl-N-acetyl-beta-D-glucosaminide substrate based chromogenic assay; method in brief: as §1
HT-29 = test: Toxicity in human HT-29 cells assessed as induction of cell necrosis and/or apoptosis incubated for 3 hrs by annexin V-PE and 7-AAD staining based by flow cytometry; conditions: ht-29, 3 h; method in brief: as §2
Integrin alpha-5/beta-1 [7] = molecular target: T5, Integrin alpha-5/beta-1; test: Agonist activity at alpha5beta1 in human K562 cells assessed as increase in cell adhesion to fibronectin pre-incubated for 30 mins before fibronectin and further incubated for 1 hr by nitrophenyl-N-acetyl-beta-D-glucosaminide substrate based chromogenic assay; method in brief: as §1
MCF7 = test: Toxicity in human MCF7 cells assessed as induction of cell necrosis and/or apoptosis incubated for 3 hrs by annexin V-PE and 7-AAD staining based by flow cytometry; conditions: mcf7, 3 h; method in brief: as §2
[8] = molecular target: T4, Integrin alpha-L/beta-2 (LFA-1); test: Agonist activity at alphaLbeta2 in human Jurkat E6.1 cells assessed as increase in cell adhesion to ICAM1 pre-incubated for 30 mins before ICAM1 and further incubated for 30 mins by […]; type: cell-based; method in brief: as §3
K562 = test: Toxicity in human K562 cells assessed as induction of cell necrosis and/or apoptosis incubated for 3 hrs by annexin V-PE and 7-AAD staining based by flow cytometry; conditions: k562, 3 h; method in brief: as §2
Integrin alpha-V/beta-5 [9] = molecular target: T1, Integrin alpha-V/beta-5; test: Antagonist activity at alphaVbeta5 in human MCF7 cells assessed as reduction in cell adhesion to fibrinogen pre-incubated for 30 mins before fibrinogen and further incubated for 1 hr by nitrophenyl-N-acetyl-beta-D-glucosaminide substrate based chromogenic assay
Method in brief: as §1, with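 “BSA/PBS.” for “BSA/PBS. Adherent cells read by hexosaminidase substrate, absorbance 405 nm.”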

Integrin alpha-4/beta-1 [10] = molecular target: T6, Integrin alpha-4/beta-1 (Homo sapiens, UniProt P05556+P13612); test: Antagonist activity at alpha4beta1 in human Jurkat E6.1 cells assessed as reduction in cell adhesion to VCAM1 pre-incubated for 30 mins before VCAM1 and further incubated for 30 mins by […]; type: cell-based
Integrin alpha-V/beta-3 [11] = molecular target: T7, Integrin alpha-V/beta-3 (Homo sapiens, UniProt P05106+P06756); test: Antagonist activity at alphaVbeta3 in human SK-MEL-24 cells assessed as reduction in cell adhesion to fibronectin at 10 to 10000 nM pre-incubated for 30 mins before fibronectin and further incubated for 1 hr by nitrophenyl-N-acetyl-beta-D-glucosaminide substrate based chromogenic assay; conditions: filed as antagonist, dose 10-10000 nM, time 90.0 min
Method in brief: (§4)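 SK-MEL-24 cells pre-incubated 30 min at room temperature with compound (1×10^-10–1×10^-4 M) or methanol, then plated at 50,000/well on fibronectin (10 µg/mL) coated wells for 1 h at room temperature. Adherent cells quantified by 4-nitrophenyl-N-acetyl-glucosaminide hydrolysis, absorbance 405 nm. Quadruplicate, at least three repeats; IC50/EC50 derived.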

Integrin alpha-4/beta-1 [12] = molecular target: T6, Integrin alpha-4/beta-1; test: Agonist activity at alpha4beta1 in human Jurkat E6.1 cells assessed as increase in cell adhesion to VCAM1 pre-incubated for 30 mins before VCAM1 and further incubated for 30 mins by […]; type: cell-based; method in brief: as §3
[13] = molecular target: T2, Integrin alpha-IIb/beta-3; test: Agonist activity at alpha2bbeta3 in human HEL cells assessed as increase in cell adhesion to fibrinogen pre-incubated for 30 mins before fibrinogen and further incubated for 1 hr by nitrophenyl-N-acetyl-beta-D-glucosaminide substrate based chromogenic assay
Method in brief: as §1, with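 “BSA/PBS.” for “BSA/PBS. Adherent cells read by hexosaminidase substrate, absorbance 405 nm.”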

Integrin alpha-V/beta-3 [14] = molecular target: T7, Integrin alpha-V/beta-3; test: Agonist activity at alphaVbeta3 in human SK-MEL-24 cells assessed as increase in cell adhesion to fibronectin at 10 to 10000 nM pre-incubated for 30 mins before fibronectin and further incubated for 1 hr by nitrophenyl-N-acetyl-beta-D-glucosaminide substrate based chromogenic assay; conditions: filed as agonist, dose 10-10000 nM, time 90.0 min; method in brief: as §4
SK-MEL-24 = test: Toxicity in human SK-MEL-24 cells assessed as induction of cell necrosis and/or apoptosis incubated for 3 hrs by annexin V-PE and 7-AAD staining based by flow cytometry; conditions: sk-mel-24, 3 h; method in brief: as §2
Integrin alpha-4/beta-1 [15] = molecular target: T6, Integrin alpha-4/beta-1; test: Agonist activity at alpha4beta1 in human Jurkat E6.1 cells assessed as increase in cell adhesion to VCAM1 at 2 to 10 ug/ml pre-incubated for 30 mins and further incubated for 30 mins by nitrophenyl-N-acetyl-beta-D-glucosaminide substrate based chromogenic assay; conditions: filed as agonist, dose 2-10 µg/ml, time 60.0 min
Integrin alpha-V/beta-3 [16] = molecular target: T7, Integrin alpha-V/beta-3; test: Agonist activity at alphaVbeta3 in human SK-MEL-24 cells assessed as increase in cell adhesion to fibronectin pre-incubated for 30 mins before fibronectin and further incubated for 1 hr by nitrophenyl-N-acetyl-beta-D-glucosaminide substrate based chromogenic assay; method in brief: as §1
Integrin alpha-4/beta-1 [17] = molecular target: T6, Integrin alpha-4/beta-1; test: Agonist activity at alpha4beta1 in human Jurkat E6.1 cells assessed as increase in HUTS-21 antibody binding by flow cytometry analysis; type: cell-based; conditions: filed as agonist
Method in brief: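 Jurkat E6.1 cells at 10⁶/mL in 1% BSA/HBSS incubated 30 min at 37 °C with compound. PE-labelled HUTS-21 mAb then added for 45 min at room temperature. Cells washed, 10,000 analysed by flow cytometry. MFI corrected to isotype control set to 0. Four independent experiments in duplicate.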

Integrin alpha-V/beta-5 [18] = molecular target: T1, Integrin alpha-V/beta-5; test: Inhibition of fibrinogen binding to alphaVbeta5 isolated form human mCf7 cells incubated for 1 hr by […] competitive solid-phase binding assay
Integrin alpha-4/beta-1 [19] = molecular target: T6, Integrin alpha-4/beta-1; test: Agonist activity at alpha4beta1 in human Jurkat E6.1 cells assessed as increase in ERK1/2 phosphorylation at 1 to 100 nM by Western blot analysis; type: cell-based; conditions: filed as agonist, dose 1-100 nM
Integrin alpha-V/beta-6 [20] = molecular target: T3, Integrin alpha-V/beta-6; test: Inhibition of fibronectin binding to alphaVbeta6 isolated form human HT-29 cells incubated for 1 hr by […] competitive solid-phase binding assay; type: tissue-based
Integrin alpha-V/beta-3 [21] = molecular target: T7, Integrin alpha-V/beta-3; test: Inhibition of fibronectin binding to human recombinant alphaVbeta3 expressed in HEK293 cells incubated for 1 hr by […] competitive solid-phase binding assay; type: cell-based
Integrin alpha-5/beta-1 [22] = molecular target: T5, Integrin alpha-5/beta-1; test: Inhibition of fibronectin binding to alpha5beta1 isolated from human K562 cells incubated for 1 hr by […] competitive solid-phase binding assay; type: tissue-based
Method in brief: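 Plates coated overnight at 4 °C in carbonate buffer pH 9.6 with fibronectin 0.5 µg/mL (αvβ3, αvβ6, α5β1), fibrinogen 10 µg/mL (αIIbβ3, αvβ5) or ICAM-1 (αLβ2). Blocked 1 h in buffer containing Ca/Mg/Mn 1 mM each and 1% BSA. Purified integrin (3–10 µg/mL) incubated with compound (10⁻⁴–10⁻¹⁰ M) 1 h at room temperature. Bound integrin detected with primary antibody then AlexaFluor488 secondary, Ex485/Em535. Duplicate, at least three repeats.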

Integrin alpha-V/beta-3 [23] = molecular target: T7, Integrin alpha-V/beta-3; test: Antagonist activity at alphaVbeta3 in human SK-MEL-24 cells assessed as reduction in cell adhesion to fibronectin pre-incubated for 30 mins before fibronectin and further incubated for 1 hr by nitrophenyl-N-acetyl-beta-D-glucosaminide substrate based chromogenic assay
Method in brief: as §1, with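 “BSA/PBS.” for “BSA/PBS. Adherent cells read by hexosaminidase substrate, absorbance 405 nm.”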

Integrin alpha-4/beta-1 [24] = molecular target: T6, Integrin alpha-4/beta-1; test: Inhibition of fibronectin binding to […] isolated from human Jurkat E6.1 cells incubated for 1 hr by scintillation-proximity assay based competitive solid-phase binding assay; type: tissue-based

Row | SMILES | EC50 (Integrin alpha-V/beta-5 [1]) | IC50 [2] | EC50 (Integrin alpha-V/beta-6 [3]) | Activity (HEL) | IC50 [4] | IC50 (Integrin alpha-V/beta-6 [5]) | IC50 (Integrin alpha-5/beta-1 [6]) | Activity (HT-29) | EC50 (Integrin alpha-5/beta-1 [7]) | Activity (MCF7) | EC50 [8] | Activity (K562) | IC50 (Integrin alpha-V/beta-5 [9]) | EC50 [13] | Activity (SK-MEL-24) | further results
1 | Cc1ccccc1NC(=O)N1C(=O)C[C@H]1C(=O)NCCC(=O)O | > 5 µM | > 5 µM | > 5 µM | Non-Toxic | > 5 µM | > 5 µM | > 5 µM | Non-Toxic | > 5 µM | Non-Toxic | > 5 µM | Non-Toxic | > 5 µM | > 5 µM | Non-Toxic | IC50 (Integrin alpha-4/beta-1 [10]): > 5 µM; Activity (Integrin alpha-V/beta-3 [11]): Active; EC50 (Integrin alpha-4/beta-1 [12]): > 5 µM; Activity (Integrin alpha-V/beta-3 [14]): Active
2 | Cc1ccccc1NC(=O)N1C(=O)CC1CC(=O)O (centres undefined) | > 5 µM | > 5 µM | > 5 µM | Non-Toxic | > 5 µM | > 5 µM | > 5 µM | Non-Toxic | > 5 µM | Non-Toxic | > 5 µM | Non-Toxic | > 5 µM | > 5 µM | Non-Toxic | Activity (Integrin alpha-4/beta-1 [15]): Active; EC50 (Integrin alpha-V/beta-3 [16]): > 5 µM; Activity (Integrin alpha-4/beta-1 [17]): Dose-dependent effect; IC50 (Integrin alpha-V/beta-5 [18]): > 1 µM; Activity (Integrin alpha-4/beta-1 [19]): Active; IC50 (Integrin alpha-V/beta-6 [20]): > 1 µM; IC50 (Integrin alpha-V/beta-3 [21]): > 1 µM; IC50 (Integrin alpha-5/beta-1 [22]): > 1 µM; IC50 (Integrin alpha-V/beta-3 [23]): > 5 µM; IC50 (Integrin alpha-4/beta-1 [24]): 0.0098 µM
